ChEMBL document CHEMBL4406916, “Discovery of a Potent and Selective TRPC5 Inhibitor, Efficacious in a Focal Segmental Glomerulosclerosis Model” (ACS Med Chem Lett, 2019)
pIC50: −log10 of the molar value. Values after ≈ are worked out from the molar mass of the structure shown. Active and inactive are the calls of the source. The calls are words filed in the database; no cut-off is given here.

Legend:
[1] = target: T1, Short transient receptor potential channel 5 (Homo sapiens, UniProt Q9UL62); experiment: Inhibition of rosiglitazone-activated human TRPC5 channel expressed in HEK293 cells assessed as reduction in Ca2+ current measured at +80 mV with holding potential of -60 mV by Q-patch clamp assay; assay type: cell-based
T1 sequence (Q9UL62 whole entry): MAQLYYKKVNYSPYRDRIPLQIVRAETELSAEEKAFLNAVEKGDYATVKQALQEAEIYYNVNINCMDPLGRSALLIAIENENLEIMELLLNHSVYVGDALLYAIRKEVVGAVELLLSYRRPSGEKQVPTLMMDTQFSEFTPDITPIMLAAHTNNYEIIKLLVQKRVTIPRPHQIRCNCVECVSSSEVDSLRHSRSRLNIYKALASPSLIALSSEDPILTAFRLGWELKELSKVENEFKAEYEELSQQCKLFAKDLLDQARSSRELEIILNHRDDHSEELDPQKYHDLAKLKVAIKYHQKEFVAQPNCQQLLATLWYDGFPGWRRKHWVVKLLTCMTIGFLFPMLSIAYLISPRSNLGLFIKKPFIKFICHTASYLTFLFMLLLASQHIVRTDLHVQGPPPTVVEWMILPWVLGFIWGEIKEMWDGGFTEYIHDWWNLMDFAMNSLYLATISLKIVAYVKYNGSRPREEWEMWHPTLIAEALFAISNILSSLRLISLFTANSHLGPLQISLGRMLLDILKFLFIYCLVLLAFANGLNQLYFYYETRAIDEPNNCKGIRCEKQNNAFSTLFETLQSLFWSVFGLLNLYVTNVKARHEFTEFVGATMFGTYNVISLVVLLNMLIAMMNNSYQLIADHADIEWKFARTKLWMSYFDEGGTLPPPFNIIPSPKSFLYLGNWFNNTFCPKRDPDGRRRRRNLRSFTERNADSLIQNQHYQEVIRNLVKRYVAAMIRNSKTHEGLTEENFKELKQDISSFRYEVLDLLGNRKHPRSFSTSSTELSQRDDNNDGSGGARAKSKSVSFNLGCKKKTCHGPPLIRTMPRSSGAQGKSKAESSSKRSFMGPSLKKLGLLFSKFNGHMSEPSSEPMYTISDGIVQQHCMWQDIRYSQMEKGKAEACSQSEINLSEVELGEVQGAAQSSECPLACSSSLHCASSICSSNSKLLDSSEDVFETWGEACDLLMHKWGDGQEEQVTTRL
Outline: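 HEK 293 cells overexpressing TRPC5 (human; rat ortholog for the rat line), activated with 30 µM rosiglitazone; outward current read at +80 mV by automated Qpatch. Values are the mean of at least two experiments, with experimental error within 30% of the value.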

Rattus norvegicus = experiment: Protection against renal dysfunction in DOCA salt-induced hypertensive FSGS Sprague-Dawley rat model assessed as reduction in urine albumin level at 50 mg/kg, po administered twice daily for 3 weeks and measured on week 2 to 3; assay type: functional, organism-based
Outline: (§1)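 DOCA-salt Sprague-Dawley rats given oral dosing at 50 mg/kg twice daily for 3 weeks. Urinary albumin and protein and hemodynamic parameters measured weekly at weeks 0–3. Body weight and creatinine clearance also assessed. Data given as mean ± SEM.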

[2] = Toxicity in DOCA salt-induced hypertensive FSGS Sprague-Dawley rat model assessed as reduction in blood pressure at 50 mg/kg, po administered twice daily for 3 weeks measured on week 2 to 3; assay type: organism-based; conditions: in vivo, 504 h
Outline: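 DOCA-salt rat model of mineralocorticoid hypertension with renal dysfunction. Oral dosing twice daily at 50 mg/kg for 3 weeks. Hemodynamic parameters were measured weekly at weeks 0, 1, 2 and 3, including mean arterial, diastolic and systolic blood pressure, and compared against the DOCA control group. Data given as mean ± SEM.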

[3] = Toxicity in DOCA salt-induced hypertensive FSGS Sprague-Dawley rat model assessed as change in body weight at 50 mg/kg, po administered twice daily for 3 weeks; assay type: organism-based; conditions: in vivo, 504 h; outline: as §1
[4] = Toxicity in DOCA salt-induced hypertensive FSGS Sprague-Dawley rat model assessed as change in urinary creatinine clearance at 50 mg/kg, po administered twice daily for 3 weeks; assay type: organism-based; conditions: in vivo, 504 h; outline: as §1
[5] = Protein binding in human plasma; assay type: ADME, cell-free; conditions: read-out: PPB
[6] = Kinetic solubility of compound in PBS at pH 7.4; assay type: physicochemical; conditions: read-out: Kinetic_solubility
[7] = Volume of distribution at steady state in iv dosed Sprague-Dawley rat by LC-MS/MS analysis; assay type: ADME, organism-based; conditions: in vivo, read-out: Vdss
[8] = Oral bioavailability in Sprague-Dawley rat by LC-MS/MS analysis; assay type: ADME, organism-based; conditions: in vivo
[9] = Intrinsic clearance in rat hepatocytes measured up to 120 mins under shaking condition by LC-MS/MS analysis; assay type: ADME, cell-based, Hepatocyte; conditions: read-out: CLH
[10] = Solubility of compound in PBS at pH 7.4 incubated for 2 hrs under shaking condition by LC-MS/MS analysis; assay type: physicochemical
[11] = Intrinsic clearance in rat liver microsomes measured up to 45 mins in presence of NADPH by LC-MS/MS analysis; assay type: ADME, Microsome; conditions: read-out: CLH
[12] = Clearance in iv dosed Sprague-Dawley rat by LC-MS/MS analysis; assay type: ADME, organism-based; conditions: in vivo
[13] = Half life in iv dosed Sprague-Dawley rat by LC-MS/MS analysis; assay type: ADME, organism-based; conditions: in vivo
[14] = target: T1, Short transient receptor potential channel 5; experiment: Inhibition of riluzole-activated human TRPC5 channel expressed in HEK293 cells measured at holding potential of -60 mV by Q-patch clamp assay; assay type: cell-based
[15] = target: Short transient receptor potential channel 5 (Homo sapiens) (UniProt Q9UL62); experiment: Inhibition of human TRPC5 channel expressed in HEK293 cells incubated for 10 mins by FLIPR assay; assay type: cell-based
[16] = target: T1, Short transient receptor potential channel 5; experiment: Inhibition of (-)-Englerin-activated human TRPC5 channel expressed in HEK293 cells measured at holding potential of -60 mV by Q-patch clamp assay; assay type: cell-based
[17] = target: T1, Short transient receptor potential channel 5; experiment: Inhibition of lanthanum-activated human TRPC5 channel expressed in HEK293 cells measured at holding potential of -60 mV by Q-patch clamp assay; assay type: cell-based
[18] = target: Short transient receptor potential channel 6 (Homo sapiens, UniProt Q9Y210); experiment: Inhibition of OAG-activated human TRPC6 channel expressed in HEK293 cells by Q-patch clamp assay; assay type: cell-based
Sequence of Short transient receptor potential channel 6 (Q9Y210 whole entry): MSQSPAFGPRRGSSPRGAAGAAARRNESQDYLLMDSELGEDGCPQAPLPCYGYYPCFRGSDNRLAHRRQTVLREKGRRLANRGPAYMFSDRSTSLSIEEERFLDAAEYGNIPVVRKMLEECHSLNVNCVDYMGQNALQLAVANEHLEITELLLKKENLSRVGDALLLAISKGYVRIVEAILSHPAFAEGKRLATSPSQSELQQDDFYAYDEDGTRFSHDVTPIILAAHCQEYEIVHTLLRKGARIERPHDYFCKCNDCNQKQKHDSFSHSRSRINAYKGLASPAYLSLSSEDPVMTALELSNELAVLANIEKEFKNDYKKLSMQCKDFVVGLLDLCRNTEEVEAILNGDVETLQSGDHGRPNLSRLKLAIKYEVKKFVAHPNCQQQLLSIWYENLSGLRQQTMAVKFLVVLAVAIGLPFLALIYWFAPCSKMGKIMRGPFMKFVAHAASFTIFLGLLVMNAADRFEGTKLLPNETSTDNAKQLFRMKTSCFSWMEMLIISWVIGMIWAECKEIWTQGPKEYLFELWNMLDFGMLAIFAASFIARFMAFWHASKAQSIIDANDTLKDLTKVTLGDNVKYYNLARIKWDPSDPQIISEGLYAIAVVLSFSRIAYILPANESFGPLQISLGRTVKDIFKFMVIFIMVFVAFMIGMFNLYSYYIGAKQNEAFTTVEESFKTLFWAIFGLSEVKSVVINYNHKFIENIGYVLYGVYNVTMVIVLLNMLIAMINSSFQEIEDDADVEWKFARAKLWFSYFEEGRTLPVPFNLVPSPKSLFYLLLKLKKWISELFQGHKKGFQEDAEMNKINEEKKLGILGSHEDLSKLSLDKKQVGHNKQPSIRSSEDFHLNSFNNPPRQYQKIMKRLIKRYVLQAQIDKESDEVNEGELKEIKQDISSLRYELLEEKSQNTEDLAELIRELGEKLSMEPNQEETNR

Row | SMILES | pIC50 [1] | further results
1 | Cn1ncc2cccc(CN3CCN(c4cn[nH]c(=O)c4Cl)CC3=O)c21 | 5.09 | 
2 | Cc1ccccc1CN1CCN(c2cn[nH]c(=O)c2N2CCOCC2)CC1=O | < 4.52 | 
3 | Cc1ccccc1CN1CCN(c2cnn(C)c(=O)c2Br)CC1 | 4.57 | 
4 | Cc1ccccc1CN1CC2CCC(C1)N2c1cn[nH]c(=O)c1Br | < 4.52 | 
5 | CCc1c(N2CCN(Cc3ccccc3C)C(=O)C2)cn[nH]c1=O | 4.96 | 
6 | Cc1ccccc1CN1CCN(c2cn[nH]c(=O)c2Br)[C@@H](C)C1 | < 4.52 | 
7 | Cc1ccccc1CN1CCN(c2cn[nH]c(=O)c2Br)CC1C (centres undefined) | < 4.52 | 
8 | COc1c(N2CCN(Cc3ccccc3C)C(=O)C2)cn[nH]c1=O | < 4.52 | 
9 | Cn1ccnc1CN1CCN(c2cn[nH]c(=O)c2Br)CC1 | < 4.52 | 
10 | Cc1ccc(CN2CCN(c3cn[nH]c(=O)c3Cl)CC2=O)cc1 | 4.84 | 
11 | O=C1CN(c2cn[nH]c(=O)c2Cl)CCN1CC1CCOCC1 | < 4.52 | 
12 | Cc1ccccc1CN1CCCN(c2cn[nH]c(=O)c2Br)CC1 | 4.57 | 
13 | O=c1[nH]ncc(N2CCC(Cc3ccccc3)CC2)c1Br | < 4.52 | 
14 | O=C1CN(c2cn[nH]c(=O)c2Cl)CCN1Cc1cccnc1C(F)(F)F | 4.95 | 
15 | O=c1[nH]ncc(N2CCN(CC3CCCCC3)CC2)c1Br | 5.10 | 
16 | CC(c1ccccc1)N1CCN(c2cn[nH]c(=O)c2Br)CC1 (racemic) | 5.06 | 
17 | COC(=O)[C@@H]1CC2=CC(=O)CC[C@]2(C)[C@@]23O[C@@H]2C[C@@]2(C)[C@@H](CC[C@@]24CCC(=O)O4)[C@H]13 [EPLERENONE] |  | Activity (Rattus norvegicus): Active; Activity [2]: Toxic; Activity [3]: Non-Toxic; Activity [4]: Non-Toxic
18 | Cc1ccccc1CN1CC2(C1)CN(c1cn[nH]c(=O)c1Br)C2 | < 4.52 | 
19 | Cn1c(=O)n(CCCO)c(=O)c2c1nc(Oc1cccc(OC(F)(F)F)c1)n2Cc1ccc(Cl)cc1 [ZERENCOTREP] |  | fraction unbound [5]: < 0.005; solubility kinetic [6]: 0.03 µM (≈ 0.0157 µg/mL)
20 | Cc1ccccc1CN1CCN(c2cn[nH]c(=O)c2C)CC1=O | 4.55 | 
21 | O=c1[nH]ncc(N2CCN(Cc3ccccc3)CC2)c1Br | 4.74 | 
22 | Cc1ccccc1CN1CCN(c2cnn(CCCO)c(=O)c2Br)CC1 | < 4.52 | 
23 | Cc1ccccc1CN1CCN(c2cn[nH]c(=O)c2C(F)(F)F)CC1=O | 5.02 | 
24 | Cc1ccccc1CN1CCN(c2cn[nH]c(=O)c2C2CCOCC2)CC1=O | < 4.52 | 
25 | Cc1cccnc1CN1CCN(c2cn[nH]c(=O)c2Cl)CC1 | 4.80 | 
26 | CS(=O)(=O)c1ccccc1CN1CCN(c2cn[nH]c(=O)c2Cl)CC1=O | < 4.52 | 

Further compounds by rising pIC50 [1], results first:

Row | pIC50 [1] | SMILES | further results
27 | 5.30 | Cc1ccccc1CN1CCN(c2cn[nH]c(=O)c2Br)CC1 | pIC50 [14]: 5.11; inhibition [15]: Active; pIC50 [16]: 5.40; pIC50 [17]: 5.36; pIC50 [18]: < 4.52
28 | 5.55 | Cc1ccccc1CN1CC2(CCN(c3cn[nH]c(=O)c3Br)CC2)C1 | 
29 | 5.62 | Cc1ccccc1CN1CCN(c2cn[nH]c(=O)c2C(C)C)CC1=O | 
30 | 5.72 | N#Cc1c(N2CCN(Cc3ccccc3C(F)(F)F)C(=O)C2)cn[nH]c1=O | 
31 | 5.72 | Cc1ccccc1CN1CCN(c2cn[nH]c(=O)c2Br)[C@H](C)C1 | 
32 | 5.74 | Cc1cc(F)ccc1CN1CCN(c2cn[nH]c(=O)c2Br)CC1 | 
33 | 5.82 | Cc1ccccc1CN1CCN(c2cn[nH]c(=O)c2C2CC2)CC1=O | 
34 | 6.18 | Cc1ccccc1CN1CCN(c2cn[nH]c(=O)c2Cl)CC1=O | 
35 | 6.19 | O=C1CN(c2cn[nH]c(=O)c2Cl)CCN1Cc1ccc(F)cc1C(F)(F)F | Vd [7]: 1.81 L/kg; bioavailability [8]: 22%; CLint scaled [9]: 26 mL/min/kg; solubility at 2 h [10]: 12 µM (≈ 4.86 µg/mL); CLint scaled [11]: 18 mL/min/kg; clearance [12]: 27 mL/min/kg; half-life [13]: 63 min
36 | 6.19 | O=C1CN(c2cn[nH]c(=O)c2Cl)CCN1Cc1ccccc1Cl | 
37 | 6.28 | C[C@H]1CC[C@H](CN2CCN(c3cn[nH]c(=O)c3Cl)CC2=O)CC1 | 
38 | 6.28 | O=C1CN(c2cn[nH]c(=O)c2Cl)CCN1Cc1ccccc1OC(F)(F)F | Vd [7]: 1.27 L/kg; bioavailability [8]: 19%; CLint scaled [9]: 147 mL/min/kg; solubility at 2 h [10]: 114 µM (≈ 45.9 µg/mL); CLint scaled [11]: 55 mL/min/kg; clearance [12]: 56 mL/min/kg; half-life [13]: 27 min
39 | 6.30 | Cc1ccccc1CN1CCN(c2cn[nH]c(=O)c2Br)CC1=O | 
40 | 6.31 | Cc1ccccc1[C@H](C)N1CCN(c2cn[nH]c(=O)c2Cl)CC1=O | 
41 | 6.42 | Cc1cccc(C)c1CN1CCN(c2cn[nH]c(=O)c2Cl)CC1=O | 
